Our source for the Activity values is ChEMBL document CHEMBL4002604, “Evaluation of biological properties of 3,3',4,4'-benzophenonetetracarboxylic dianhydride derivatives and their ability to inhibit hexokinase activity” (2017).

In this test the test system is P19. Nature of the test: Cytotoxicity against undifferentiated mouse P19 cells assessed as mitochondrial membrane potential at 1 uM after 24 hrs by TMRF dye based fluorescence assay relative to control. It counts as functional. Summed up: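 Undifferentiated (P19SCs) or differentiated (P19dCs) P19 cells incubated 24 or 72 h with 1 or 100 µM. Mitochondrial membrane potential and mitochondrial superoxide levels measured and expressed relative to untreated control. Means ± SD from 4 independent measurements, at least 4 repeats each. Significance at p<0.05.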

`O=C(c1ccc2c(c1)C(=O)N(c1cccc(O)c1)C2=O)c1ccc2c(c1)C(=O)N(c1cccc(O)c1)C2=O`: the Activity came out at 86%.
